{"data": "Measured values of several laboratories", "CDK1 with cyclin B": "Cyclin-dependent kinase 1, with cyclin B (CDK1, Homo sapiens, UniProt P06493)", "note": "Protocols differ between the studies behind these lines."}
{"SMILES": "C#Cc1n[nH]c2c(-c3cn(C(C)c4ccccn4)c(=O)[nH]c3=O)cc(F)cc12 (stereo not drawn)", "target": "CDK1 with cyclin B", "test": "enzyme activity, inhibitor", "setting": "1 µM", "inhibition [%]": 6.8}
{"SMILES": "O=C(Nc1cccnn1)N1CCN([C@@H]2CCOc3cc(C(F)(F)F)ccc32)CC1", "target": "C-X-C chemokine receptor type 4 (CXCR4, Homo sapiens, UniProt P61073)", "test": "cell-free assay", "setting": "20 µM", "inhibition [%]": -21}
{"SMILES": "N#C[C@@H]1CC(F)(F)CN1C(=O)CNC(=O)c1ccnc2ccccc12", "target": "Prolyl endopeptidase FAP (FAP, Homo sapiens, UniProt Q12884)", "test": "enzyme activity, inhibitor", "setting": "1 nM", "inhibition [%]": 1}
{"SMILES": "C#Cc1n[nH]c2c(-c3cn([C@@H](C)c4ccccc4)c(=O)[nH]c3=O)cc(F)cc12", "target": "CDK1 with cyclin B", "test": "enzyme activity, inhibitor", "setting": "0.1 µM", "inhibition [%]": 5.9}
{"SMILES": "C=CCn1c2cc(OC(=O)CCCCN3CCN(Cc4cccc(Cl)c4)CC3)ccc2c2ccnc(C)c21", "target": "Acetylcholinesterase (ACHE, Homo sapiens, UniProt P22303)", "test": "enzyme activity, inhibitor, Ellman", "setting": "1 µM", "inhibition [%]": 48.1}
{"SMILES": "N=C(N)c1ccc2cc(OC(=O)c3ccc(N=C(N)N)cc3)ccc2c1", "target": "Dipeptidyl peptidase 4 (DPP4, Homo sapiens, UniProt P27487)", "test": "enzyme activity, inhibitor", "setting": "10 µM", "inhibition [%]": 18}
{"SMILES": "Cn1cc(-c2cc(F)cc(N3CCn4c(cc5c4CCCC5)C3=O)c2CO)cc(Nc2ccc(N3CCN(C4COC4)CC3)cn2)c1=O", "target": "CDK1 with cyclin B", "test": "enzyme activity, inhibitor", "setting": "0.1 µM", "inhibition [%]": 8}
{"SMILES": "COc1ccc(S(=O)(=O)N(CC(=O)NO)CC(C)C)cc1", "target": "Stromelysin-2 (Homo sapiens, UniProt P09238)", "test": "enzyme activity, inhibitor", "setting": "1 µM", "inhibition [%]": 63}
{"SMILES": "Cn1cc(-c2cccc(N3CCc4c(sc5c4CC(C)(C)C5)C3=O)c2CO)cc(Nc2ccncn2)c1=O", "target": "5'-AMP-activated protein kinase catalytic subunit alpha-2 (PRKAA2, Homo sapiens, UniProt P54646)", "test": "enzyme activity, inhibitor", "setting": "1 µM", "inhibition [%]": 5}
